Laboratory results as given in ChEMBL document CHEMBL1147831, “Kinesin spindle protein (KSP) inhibitors. Part 4: Structure-based design of 5-alkylamino-3,5-diaryl-4,5-dihydropyrazoles as potent, water-soluble inhibitors of the mitotic kinesin KSP” (Bioorg Med Chem Lett, 2006).
pEC50, pIC50: −log10 of the molar value. Values after ≈ are worked out from the molar mass of the structure shown.

Legend:
A2780 = assay: Mitotic arrest in human A2780 cells; assay type: functional, cell-based
[1] = Clearance in mongrel dog at 0.25 mg/kg, iv; assay type: ADME, organism-based, Canis lupus familiaris; parameters: dose 0.25 mg/kg, route intravenous; details: in vivo
Summary of the method: (§1)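 Single iv dose of 0.25 mpk given to two mongrel dogs, one male and one female.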

[2] = Volume of distribution in mongrel dog at 0.25 mg/kg, iv; assay type: ADME, organism-based, Canis lupus familiaris; parameters: dose 0.25 mg/kg, route intravenous; details: in vivo, read-out: Vdss; summary of the method: as §1
[3] = target: T1, Kinesin-like protein KIF11 (Homo sapiens, UniProt P52732); assay: Inhibition of KSP by ATPase assay
T1 sequence (P52732 whole entry): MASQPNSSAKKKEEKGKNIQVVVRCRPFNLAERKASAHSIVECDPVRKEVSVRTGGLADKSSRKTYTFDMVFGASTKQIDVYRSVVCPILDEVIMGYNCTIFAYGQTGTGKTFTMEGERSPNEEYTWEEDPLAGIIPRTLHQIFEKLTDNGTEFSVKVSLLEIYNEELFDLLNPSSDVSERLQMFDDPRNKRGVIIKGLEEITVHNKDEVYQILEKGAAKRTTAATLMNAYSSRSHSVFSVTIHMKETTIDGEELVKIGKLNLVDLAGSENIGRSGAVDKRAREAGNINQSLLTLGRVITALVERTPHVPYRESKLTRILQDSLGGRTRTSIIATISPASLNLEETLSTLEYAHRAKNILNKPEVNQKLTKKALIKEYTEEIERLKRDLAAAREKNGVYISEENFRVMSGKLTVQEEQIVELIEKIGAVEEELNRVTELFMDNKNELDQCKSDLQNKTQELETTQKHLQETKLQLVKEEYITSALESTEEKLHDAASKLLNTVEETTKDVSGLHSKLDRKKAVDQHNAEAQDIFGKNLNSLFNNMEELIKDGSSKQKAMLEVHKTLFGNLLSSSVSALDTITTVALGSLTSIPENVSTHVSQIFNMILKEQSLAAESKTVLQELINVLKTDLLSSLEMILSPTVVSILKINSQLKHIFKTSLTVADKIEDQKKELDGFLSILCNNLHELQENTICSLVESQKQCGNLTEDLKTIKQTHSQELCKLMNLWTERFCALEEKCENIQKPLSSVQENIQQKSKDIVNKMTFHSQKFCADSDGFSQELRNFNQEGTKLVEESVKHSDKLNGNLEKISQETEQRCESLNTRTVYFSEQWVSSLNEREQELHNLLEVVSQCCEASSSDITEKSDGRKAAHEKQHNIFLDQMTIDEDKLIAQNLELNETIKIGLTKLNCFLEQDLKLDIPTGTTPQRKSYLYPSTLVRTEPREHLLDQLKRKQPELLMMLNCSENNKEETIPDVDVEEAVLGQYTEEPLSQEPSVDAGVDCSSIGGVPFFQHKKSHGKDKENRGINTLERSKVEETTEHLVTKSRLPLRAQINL

[4] = Solubility in citrate at pH 6.5; assay type: physicochemical
Summary of the method: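 Crystalline solid; solubility determined in pH 6.5 citrate buffer.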

[5] = Partition coefficient, log P of the compound; assay type: physicochemical; details: octanol/water
[6] = Half life in mongrel dog at 0.25 mg/kg, iv; assay type: ADME, organism-based, Canis lupus familiaris; parameters: dose 0.25 mg/kg, route intravenous; details: in vivo; summary of the method: as §1
[7] = Aqueous solubility at pH 10.3; assay type: physicochemical; details: aqueous medium
Summary of the method: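 Solubility of crystalline material measured in water; final pH of the solution was 10.3.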

[8] = Solubility in citrate at pH 4.0; assay type: physicochemical
Summary of the method: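 Solubility of crystalline solid determined in citrate buffer at pH 4.0.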

[9] = target: Voltage-gated inwardly rectifying potassium channel KCNH2 (Homo sapiens, UniProt Q12809); assay: Inhibition of hERG expressed in HEK cells by radioligand binding assay; assay type: toxicity, cell-based, HEK293
Chain of Voltage-gated inwardly rectifying potassium channel KCNH2 (Q12809 whole entry): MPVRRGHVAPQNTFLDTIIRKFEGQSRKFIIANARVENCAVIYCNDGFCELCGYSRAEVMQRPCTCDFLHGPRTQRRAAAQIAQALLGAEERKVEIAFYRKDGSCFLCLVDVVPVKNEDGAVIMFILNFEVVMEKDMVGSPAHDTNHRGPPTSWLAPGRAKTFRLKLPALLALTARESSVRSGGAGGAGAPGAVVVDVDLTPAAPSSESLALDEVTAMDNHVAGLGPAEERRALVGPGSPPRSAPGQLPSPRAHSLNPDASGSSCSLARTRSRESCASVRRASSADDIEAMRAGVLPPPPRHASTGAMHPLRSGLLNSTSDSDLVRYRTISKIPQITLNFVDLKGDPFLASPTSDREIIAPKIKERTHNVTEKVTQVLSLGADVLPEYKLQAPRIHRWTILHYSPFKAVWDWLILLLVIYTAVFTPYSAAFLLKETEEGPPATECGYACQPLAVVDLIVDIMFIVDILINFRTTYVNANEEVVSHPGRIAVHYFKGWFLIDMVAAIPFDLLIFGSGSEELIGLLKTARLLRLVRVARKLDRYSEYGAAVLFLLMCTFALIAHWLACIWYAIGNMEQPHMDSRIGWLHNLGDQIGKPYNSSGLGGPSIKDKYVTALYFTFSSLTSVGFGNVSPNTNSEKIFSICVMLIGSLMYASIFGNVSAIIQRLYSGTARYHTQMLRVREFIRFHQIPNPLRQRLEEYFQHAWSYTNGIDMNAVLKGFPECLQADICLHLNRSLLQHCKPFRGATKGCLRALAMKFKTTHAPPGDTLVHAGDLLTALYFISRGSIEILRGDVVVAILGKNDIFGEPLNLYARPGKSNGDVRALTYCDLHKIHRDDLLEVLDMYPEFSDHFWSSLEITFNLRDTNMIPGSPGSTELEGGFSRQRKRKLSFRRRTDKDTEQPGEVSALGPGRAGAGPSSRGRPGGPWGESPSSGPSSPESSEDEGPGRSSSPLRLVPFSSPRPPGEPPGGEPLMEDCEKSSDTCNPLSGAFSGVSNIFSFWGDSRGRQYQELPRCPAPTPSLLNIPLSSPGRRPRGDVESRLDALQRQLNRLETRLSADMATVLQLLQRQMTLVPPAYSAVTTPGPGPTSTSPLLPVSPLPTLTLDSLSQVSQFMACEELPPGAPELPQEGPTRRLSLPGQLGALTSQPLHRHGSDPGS

SMILES | pIC50 [3] | also measured
CC(=O)N1N=C(c2cc(F)ccc2F)C[C@H]1c1cccc(O)c1 | 7.61 | pEC50 (A2780): 7.61; clearance [1]: 22.1 mL/min/kg; Vd [2]: 1.6 L/kg; solubility [4]: 29 µg/mL (≈ 0.0917 mM); logP [5]: 3.1; half-life [6]: 60 min
CNC(=O)N1N=C(c2cc(F)ccc2F)CC1(C)c1ccccc1 (stereo unspecified) | 6.55 | –
CNC(=O)N1N=C(c2cc(F)ccc2F)CC1(CO)c1ccccc1 (stereo unspecified) | 6.04 | –
CCNC(=O)N1N=C(c2cc(F)ccc2F)CC1(CCCCN)c1ccccc1 (stereo unspecified) | 7.17 | –
CCNC(=O)N1N=C(c2cc(F)ccc2F)CC1(CCCCNC(=O)c1ccccc1)c1ccccc1 (stereo unspecified) | 6.05 | –
CN(C)C(=O)N1N=C(c2cc(F)ccc2F)CC1(CCCN)c1ccccc1 (stereo unspecified) | 8.10 | –
CCNC(=O)N1N=C(c2cc(F)ccc2F)CC1(CCCCNC(=O)c1ncc[nH]1)c1ccccc1 (stereo unspecified) | 6.26 | –
CCNC(=O)N1N=C(c2cc(F)ccc2F)CC1(CCCCN(C)C)c1ccccc1 (stereo unspecified) | 6.99 | –
NCCCC1(c2ccccc2)CC(c2cc(F)ccc2F)=NN1C(=O)N1CCOCC1 (stereo unspecified) | 6.91 | –
CN(C)C(=O)N1N=C(c2cc(F)ccc2F)C[C@@]1(CCCN)c1ccccc1 | 8.72 | solubility [7]: 1700 µg/mL (≈ 4.4 mM); pEC50 (A2780): 8.28; solubility [8]: > 12 mg/mL; pIC50 [9]: 4.71; clearance [1]: 14.5 mL/min/kg; Vd [2]: 14 L/kg; logP [5]: 1.2; half-life [6]: 882 min
CCNC(=O)N1N=C(c2cc(F)ccc2F)CC1(CCCC[N+](C)(C)[O-])c1ccccc1 (stereo unspecified) | 6.23 | –
NCCCC1(c2ccccc2)CC(c2cc(F)ccc2F)=NN1C(=O)N1CCCCC1 (stereo unspecified) | 7.07 | –
CCNC(=O)N1N=C(c2cc(F)ccc2F)CC1(CCO)c1ccccc1 (stereo unspecified) | 6.22 | –
CCNC(=O)N1N=C(c2cc(F)ccc2F)CC1(CCCCO)c1ccccc1 (stereo unspecified) | 6.16 | –
CCNC(=O)N1N=C(c2cc(F)ccc2F)CC1(CCCCNC(=O)c1ccccn1)c1ccccc1 (stereo unspecified) | 6.41 | –

More lines, main results first:

pIC50 [3] | SMILES | also measured
6.41 | CCNC(=O)N1N=C(c2cc(F)ccc2F)CC1(CCN)c1ccccc1 (stereo unspecified) | –
7.00 | CCNC(=O)N1N=C(c2cc(F)ccc2F)CC1(CCCCNCc1ccccc1)c1ccccc1 (stereo unspecified) | –
6.16 | CCNC(=O)N1N=C(c2cc(F)ccc2F)CC1(CCCCNC(=O)c1cnc[nH]1)c1ccccc1 (stereo unspecified) | –
7.26 | NCCCC1(c2ccccc2)CC(c2cc(F)ccc2F)=NN1C(=O)N1CCC1 (stereo unspecified) | –
6.92 | CCNC(=O)N1N=C(c2cc(F)ccc2F)CC1(CCCCN1CC2C=CC1C2)c1ccccc1 (stereo unspecified) | –
7.59 | NCCCC1(c2ccccc2)CC(c2cc(F)ccc2F)=NN1C(=O)N1CCCC1 (stereo unspecified) | –
6.13 | CCNC(=O)N1N=C(c2cc(F)ccc2F)CC1(CCCO)c1ccccc1 (stereo unspecified) | –
